Measured values: ChEMBL document CHEMBL1136750, “Synthesis and evaluation of a novel nonsteroidal-specific endothelial cell proliferation inhibitor” (2003)

Columns and labels:
HUVEC [1] = assay: In vitro inhibition of primary human umbilical vein endothelial cell (HUVEC) proliferation at 0.01 uM; format: functional; details: values are per cent of control
In short: (§1)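 bFGF-stimulated HUVEC proliferation; cells incubated with bFGF alone or with increasing compound concentrations. Cell counts remaining normalized: maximal bFGF response = 100%, wells without bFGF (starved) = 0%. Mean ± SEM, n = 11 or n = 5 depending on experiment.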

[2] = target: Estrogen receptor beta (Homo sapiens) (UniProt Q92731); assay: In vitro displacement of 0.5 nM [3H]E2 from human Estrogen receptor beta at 10 uM
HUVEC [3] = assay: In vitro inhibition of primary human umbilical vein endothelial cell (HUVEC) proliferation at 10 uM; format: functional; details: values are per cent of control; in short: as §1
HUVEC [4] = assay: IIn vitro inhibition of primary human umbilical vein endothelial cell (HUVEC) proliferation at 0.1 uM; format: functional; details: values are per cent of control; in short: as §1
HUVEC [5] = assay: In vitro inhibition of primary human umbilical vein endothelial cell (HUVEC) proliferation at 3 uM; format: functional; details: values are per cent of control; in short: as §1
HUVEC [6] = assay: In vitro inhibition of primary human umbilical vein endothelial cell (HUVEC) proliferation at 1 uM; format: functional; details: values are per cent of control; in short: as §1

Estrogen receptor beta (Homo sapiens), sequence (Q92731 whole entry): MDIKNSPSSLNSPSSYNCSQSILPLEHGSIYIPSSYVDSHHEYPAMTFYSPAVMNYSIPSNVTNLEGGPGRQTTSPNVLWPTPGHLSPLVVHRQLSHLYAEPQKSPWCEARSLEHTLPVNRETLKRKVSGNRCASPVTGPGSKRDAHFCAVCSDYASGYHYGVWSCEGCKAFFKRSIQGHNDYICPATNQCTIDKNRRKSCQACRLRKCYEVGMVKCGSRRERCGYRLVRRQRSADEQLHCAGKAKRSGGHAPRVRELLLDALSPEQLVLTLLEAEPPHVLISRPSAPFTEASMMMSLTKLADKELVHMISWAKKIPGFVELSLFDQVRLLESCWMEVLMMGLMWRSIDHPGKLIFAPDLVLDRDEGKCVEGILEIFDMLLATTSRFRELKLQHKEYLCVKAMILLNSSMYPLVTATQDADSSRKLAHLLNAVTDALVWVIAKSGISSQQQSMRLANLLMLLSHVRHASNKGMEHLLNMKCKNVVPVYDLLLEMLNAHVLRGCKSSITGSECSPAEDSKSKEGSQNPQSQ

| Binding [2] | SMILES | growth, % of control at 0.01 µM (HUVEC [1]) | growth, % of control at 10 µM (HUVEC [3]) | growth, % of control at 0.1 µM (HUVEC [4]) | growth, % of control at 3 µM (HUVEC [5]) | growth, % of control at 1 µM (HUVEC [6]) |
| --- | --- | --- | --- | --- | --- | --- |
| 100% | COc1ccc2c(c1)oc(=O)c1cc(C(C)=O)ccc12 | 100% | 25% | 90% | 30% | 85% |
| 90% | COc1cc2c(cc1O)oc(=O)c1cc(C(C)=O)ccc12 | 90% | 10% | 100% | 60% | 85% |

| SMILES | Binding [2] | growth, % of control at 0.01 µM (HUVEC [1]) | growth, % of control at 10 µM (HUVEC [3]) | growth, % of control at 0.1 µM (HUVEC [4]) | growth, % of control at 3 µM (HUVEC [5]) | growth, % of control at 1 µM (HUVEC [6]) |
| --- | --- | --- | --- | --- | --- | --- |
| COc1cc2c(cc1O)CC[C@@H]1[C@@H]2CC[C@]2(C)[C@@H](O)CC[C@@H]12 [2-METHOXYESTRADIOL] | 25% | 100% |  | 100% | 25% | 60% |
